Measurements as given in ChEMBL document CHEMBL3425409, “General role of the amino and methylsulfamoyl groups in selective cyclooxygenase(COX)-1 inhibition by 1,4-diaryl-1,2,3-triazoles and validation of a predictive pharmacometric PLS model” (Eur J Med Chem, 2015).
Calls of active or inactive are those of the source. The rule behind the calls is not given here.

Legend:
[1] = target: T1, Prostaglandin G/H synthase 1 (Ovis aries) (UniProt P05979); assay: Inhibition of ovine COX-1 assessed as inhibition of PGH2 production using arachidonic acid as substrate at 50 uM by TMPD oxidation based colorimetric assay
T1 sequence (whole entry): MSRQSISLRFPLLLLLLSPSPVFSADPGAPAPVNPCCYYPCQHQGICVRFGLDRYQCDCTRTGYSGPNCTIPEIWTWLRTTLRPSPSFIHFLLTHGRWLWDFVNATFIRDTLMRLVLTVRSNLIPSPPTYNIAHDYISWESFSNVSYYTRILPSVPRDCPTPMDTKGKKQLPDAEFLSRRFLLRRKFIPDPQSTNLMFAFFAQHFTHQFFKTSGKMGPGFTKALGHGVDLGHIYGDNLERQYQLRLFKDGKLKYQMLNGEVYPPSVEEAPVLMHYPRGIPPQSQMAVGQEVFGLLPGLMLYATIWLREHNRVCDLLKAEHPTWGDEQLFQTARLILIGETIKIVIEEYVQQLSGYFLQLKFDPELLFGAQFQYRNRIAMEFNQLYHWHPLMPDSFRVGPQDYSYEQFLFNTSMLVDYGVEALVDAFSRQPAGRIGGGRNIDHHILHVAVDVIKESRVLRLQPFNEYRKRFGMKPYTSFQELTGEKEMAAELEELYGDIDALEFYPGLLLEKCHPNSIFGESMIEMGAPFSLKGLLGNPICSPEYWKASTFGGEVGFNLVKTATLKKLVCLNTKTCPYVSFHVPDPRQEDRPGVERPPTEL
Procedure, shortened: (§1)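 Ovine COX-1 and COX-2 tested with a commercial colorimetric COX inhibitor screening kit, run per the manufacturer's protocol. The kit reads the enzyme's peroxidase activity. Compounds screened as percent inhibition at a single 50 µM concentration.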

[2] = target: T2, Prostaglandin G/H synthase 2 (Ovis aries) (UniProt P79208); assay: Inhibition of ovine COX-2 assessed as inhibition of PGH2 production using arachidonic acid as substrate at 50 uM by TMPD oxidation based colorimetric assay; procedure, shortened: as §1
T2 sequence (whole entry): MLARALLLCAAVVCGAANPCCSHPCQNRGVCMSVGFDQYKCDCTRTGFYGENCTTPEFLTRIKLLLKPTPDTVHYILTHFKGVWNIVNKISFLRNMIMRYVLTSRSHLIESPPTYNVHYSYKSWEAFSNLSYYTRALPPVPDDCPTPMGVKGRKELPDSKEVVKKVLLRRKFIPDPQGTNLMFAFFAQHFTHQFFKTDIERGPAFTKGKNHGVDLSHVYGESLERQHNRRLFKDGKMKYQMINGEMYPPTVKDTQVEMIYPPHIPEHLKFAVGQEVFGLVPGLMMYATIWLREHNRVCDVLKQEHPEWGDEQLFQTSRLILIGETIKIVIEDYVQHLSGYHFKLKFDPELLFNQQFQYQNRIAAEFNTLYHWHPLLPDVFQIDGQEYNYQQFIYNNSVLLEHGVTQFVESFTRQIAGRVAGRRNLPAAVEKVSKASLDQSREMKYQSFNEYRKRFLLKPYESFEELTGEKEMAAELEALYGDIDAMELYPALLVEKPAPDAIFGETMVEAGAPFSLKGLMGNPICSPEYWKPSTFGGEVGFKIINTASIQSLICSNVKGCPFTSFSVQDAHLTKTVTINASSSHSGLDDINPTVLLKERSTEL

[3] = target: T3, Prostaglandin G/H synthase 2 (Homo sapiens, UniProt P35354); assay: Inhibition of LPS-induced COX2 in human whole blood assessed as reduction in […] levels by radioimmunoassay
T3 sequence (P35354 whole entry): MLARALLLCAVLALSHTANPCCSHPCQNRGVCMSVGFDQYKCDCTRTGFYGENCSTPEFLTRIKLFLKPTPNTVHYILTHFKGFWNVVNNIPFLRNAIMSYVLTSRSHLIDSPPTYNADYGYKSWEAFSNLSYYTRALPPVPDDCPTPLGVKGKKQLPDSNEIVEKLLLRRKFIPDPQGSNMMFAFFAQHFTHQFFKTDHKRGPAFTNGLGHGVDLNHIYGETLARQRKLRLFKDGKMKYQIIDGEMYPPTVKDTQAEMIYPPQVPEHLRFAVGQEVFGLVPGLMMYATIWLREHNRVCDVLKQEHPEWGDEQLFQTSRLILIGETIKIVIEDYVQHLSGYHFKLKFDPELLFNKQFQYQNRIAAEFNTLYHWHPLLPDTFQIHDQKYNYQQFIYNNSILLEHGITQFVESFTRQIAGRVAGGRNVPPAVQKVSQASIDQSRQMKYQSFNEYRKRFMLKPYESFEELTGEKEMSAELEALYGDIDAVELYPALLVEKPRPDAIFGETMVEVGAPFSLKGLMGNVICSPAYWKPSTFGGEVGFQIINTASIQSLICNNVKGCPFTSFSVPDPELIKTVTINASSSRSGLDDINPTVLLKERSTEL

MCF7 = assay: Antiproliferative activity against human MCF7 cells assessed as cell growth inhibition after 48 hrs by MTT assay; assay type: cell-based; conditions: mcf7, 48 h
Procedure, shortened: (§2)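 MTT read-out of growth after 48 h. After the drug incubation, MTT was added at 0.5 mg/mL for 3 h at 37 °C. Supernatant was removed, formazan dissolved in DMSO, and absorbance read.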

SK-OV-3 = assay: Antiproliferative activity against human SKOV3 cells assessed as cell growth inhibition after 48 hrs by MTT assay; assay type: cell-based; conditions: sk-ov-3, 48 h; procedure, shortened: as §2
[4] = target: T4, Prostaglandin G/H synthase 2 (Ovis aries, UniProt P79208); assay: Inhibition of ovine COX-2 assessed as inhibition of PGH2 production using arachidonic acid as substrate by TMPD oxidation based colorimetric assay
T4 sequence (P79208 whole entry): T2 sequence (whole entry)

Row | SMILES | inhibition [1] | inhibition [2] | further results
1 | Clc1ccc(-c2noc(CBr)c2-c2ccccc2)o1 | 37% |  | 
2 | Cc1c(-c2ccco2)nnn1-c1ccc([N+](=O)[O-])cc1 | inactive | 40% | 
3 | Cc1onc(-c2ccc(Cl)o2)c1-c1ccccc1 | 89% |  | IC50 [3]: > 100000 nM
4 | COc1ccc(-c2nnn(-c3ccc(S(C)(=O)=O)cc3)c2C)cc1 | 55% | inactive | 
5 | COc1ccc(-n2nc(C(F)(F)F)cc2-c2ccco2)cc1 |  | 28% | 
6 | COc1ccc(-n2nnc(-c3ccc(Cl)o3)c2C)cc1 | 45% | inactive | 
7 | COc1ccc(-c2noc(CC(=O)O)c2-c2ccc(OC)cc2)cc1 [MOFEZOLAC] |  |  | IC50 [4]: 440 nM
8 | COc1ccc(-n2nnc(-c3ccc(S(C)(=O)=O)cc3)c2C)cc1 | 20% | inactive | 
9 | COc1ccc(-n2nnc(-c3ccco3)c2C)cc1 | inactive | inactive | 
10 | COC(=O)Cc1onc(-c2ccc(Cl)o2)c1-c1ccccc1 | 7% |  | 
11 | N#CCc1onc(-c2ccc(Cl)o2)c1-c1ccccc1 | 11% |  | 

Second part, led by results:

Row | inhibition [1] | inhibition [2] | SMILES | further results
12 | 25% | inactive | COc1ccc(-c2nnn(-c3ccc(OC)cc3)c2C)cc1 | 
13 | 21% | 20% | Cc1c(-c2ccccc2)nnn1-c1ccc(S(C)(=O)=O)cc1 | 
14 | 26% | 35% | COc1ccc(-n2nnc(-c3ccccc3)c2C)cc1 | 
15 | inactive | inactive | Cc1c(-c2ccccc2)nnn1-c1ccc(Cl)cc1 | 
16 | 56% | inactive | Cc1c(-c2ccccc2)nnn1-c1ccc(N)cc1 | Activity (MCF7): Non-toxic; Activity (SK-OV-3): Non-toxic
17 | inactive | inactive | COc1ccc(-c2nnn(-c3ccc(SC)cc3)c2C)cc1 | 
18 | inactive | inactive | Cc1c(-c2ccccc2)nnn1-c1ccc(F)cc1 | 
19 | inactive | 26% | Cc1c(-c2ccccc2)nnn1-c1ccc(O)cc1 | 
20 | 20% | inactive | COc1ccc(-n2nnc(-c3ccc([N+](=O)[O-])cc3)c2C)cc1 | 
21 | inactive | inactive | Cc1c(-c2ccccc2)nnn1-c1ccc([N+](=O)[O-])cc1 | 
22 | inactive | inactive | COc1ccc(-n2nnc(-c3ccc(SC)cc3)c2C)cc1 | 
23 | 100% | inactive | COc1ccc(-n2nnc(-c3ccc(N)cc3)c2C)cc1 | Activity (MCF7): Non-toxic; Activity (SK-OV-3): Non-toxic
24 | inactive | 14% | CSc1ccc(-n2nnc(-c3ccccc3)c2C)cc1 | 
